The source of these data is ChEMBL document CHEMBL1153796, “Isoprenylated chromone derivatives from the plant endophytic fungus Pestalotiopsis fici” (J Nat Prod, 2009).

Each structure is given as a SMILES string.

Assay [1] has as its system Human immunodeficiency virus 1. Nature of the assay: Antiviral activity against HIV1 infected human C8166 cells assessed as inhibition of viral replication after 4 days by p24 antigen capture ELISA. The settings on record: Human immunodeficiency virus 1, C8166, 96 h. In kind it is functional, organism-based. For orientation: An ELISA detects its analyte on a solid surface through an enzyme-linked reagent.

Another assay deals with HeLa. Nature of the assay: Cytotoxicity against human HeLa cells after 48 hrs by MTT assay. The format is functional, cell-based. The procedure, abridged:
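Cells plated at 10^4/well and allowed to attach overnight. Exposed to compound dilutions from DMSO stock (vehicle 0.2% DMSO) for 4 h at 37 °C, then grown 48 h in fresh DMEM. MTT at 0.5 mg/mL added for 3 h, formazan dissolved in DMSO, absorbance at 540 nm; 5-fluorouracil as positive control.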

For another assay, the system named is MCF7. Nature of the assay: Cytotoxicity against human MCF7 cells after 48 hrs by MTT assay. The format is functional, cell-based. The following applies: MCF7, 48 h.
In a further assay the test system is C8166. Nature of the assay: Cytotoxicity against human C8166 cells after 4 days by MTT assay. The format is cell-based. The settings on record: C8166, 96 h. The gist of the method:
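C8166 cells seeded at 3 × 10^4/well with various compound concentrations in triplicate, 37 °C, 5% CO2, run alongside the HIV-1 assay.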
On the technique in general: Formazan colour is commonly taken as a measure of viable cells.

In the case of `CC(C)=CC=C1C2=C(C[C@H](O)[C@@H]1O)C(=O)CC(C)(C)O2` (mixture of isomers), the EC50 in assay [1] came to 89.2 µM. Besides, the IC50 in the assay with HeLa and with MCF7 was more than 144 µM in each case.

For `O=c1[nH]cc(F)c(=O)[nH]1` [FLUOROURACIL], in the assay on HeLa, the half-inhibitory concentration (IC50) came out at 10 µM. In other words, the double-digit micromolar range.

As to `CC(C)=CC[C@]12O[C@H]1[C@@H](O)CC1=C2OC(C)(C)CC1=O` [PESTALOFICIOL F], the EC50 in assay [1] was more than 100 µM. The IC50 with HeLa and with MCF7 was more than 144 µM each time.

For the compound `CC1(C)CC(=O)C2=C(O1)C1=C[C@@H](C(C)(C)O)O[C@H]1[C@@H](O)C2` [PESTALOFICIOL I], in assay [1], the EC50 was more than 100 µM. For the same compound, the IC50 is more than 136 µM in the assay on HeLa and 136 µM in the assay on MCF7.

Compound `CC(C)=CCc1cc(O)cc2c1OC(C)(C)CC2=O` [PESTALOFICIOL J] showed a CC50 with C8166 of more than 100 µM. In assay [1], the EC50 is 8 µM. Besides, the IC50 in the assay on HeLa was 21.2 µM; in the assay on MCF7, more than 154 µM.

Regarding `CC(=O)OC1=CC(C)(C)Oc2c(CC=C(C)C)cc(O)cc21` [PESTALOFICIOL K], the concentration for a half-maximal effect (EC50) in assay [1] was found to be 78.2 µM. Moreover, the IC50 with HeLa was 99.3 µM; with MCF7 it was more than 132 µM.

Take `COC(=O)c1cc(OC)cc(O)c1C(=O)c1c(O)cc(C)c(C2=CC(C)(C)Oc3c(CC=C(C)C)cc(O)cc32)c1O` [PESTALOFICIOL L]: in assay [1], the EC50 is more than 100 µM. For the same compound, the IC50 in the assay with HeLa came out at 8.7 µM; with MCF7, 17.4 µM.

For orientation: EC50 means the concentration giving half of the maximal effect. One may read the IC50 as the concentration that inhibits the measured activity by half. A lower IC50 goes with greater potency. The term CC50 denotes the concentration at which the toxic effect on the cells reaches its halfway point. The low end stands for greater toxicity to the cells, the high end for lower toxicity to the cells.
